{
  "source": "ChEMBL document CHEMBL5724801",
  "about": "“EUbOPEN Chemogenomics Library - Multiplex” (2024)",
  "key": {"U2OS": {"system": "U2OS", "experiment": "Multiplex assay against U2OS", "format": "toxicity, cell-based", "conditions": "human", "summary_of_the_method": "(§1)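 At seeding, live cells were stained with Hoechst33342, BioTracker Green Microtubule Cytoskeleton Dye, MitoTracker Red and Annexin V Alexa Fluor 680. After compound addition they were imaged on a CQ1 microscope at 37°C and 5% CO2, and CellPathfinder machine-learning gating sorted them into Hoechst high-intensity objects or normal cells, with normal cells further split into healthy, pyknosed or fragmented nuclei and pyknosed cells into mitotic or apoptotic. Tubulin, mitochondrial-mass and membrane-permeability phenotypes are given as per cents of cells with healthy nuclei.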"}, "Fibroblast": {"system": "Fibroblast", "experiment": "Multiplex assay against human fibroblast", "format": "toxicity, cell-based", "summary_of_the_method": "as §1"}, "[1]": {"conditions": "24 h, 10 µM, compound concentration 10 uM"}, "[2]": {"conditions": "48 h, 1 µM, compound concentration 1 uM"}, "[3]": {"conditions": "48 h, 10 µM, compound concentration 10 uM"}, "[4]": {"conditions": "12 h, 1 µM, compound concentration 1 uM"}, "[5]": {"conditions": "12 h, 10 µM, compound concentration 10 uM"}, "[6]": {"conditions": "24 h, 1 µM, compound concentration 1 uM"}},
  "note": "“And” between values parts separate entries of the source, which are not always exact repeats. Identical values can stand only once.",
  "data": [
    {"smiles": "C[C@H](N)COC(=O)[C@@H](CCCCN)NC(=O)Cc1c(-c2ccc3ccccc3c2)[nH]c2c1ccc1ccccc12", "values": [
      {"measurement": "Population Apoptotic (%)", "setting": "U2OS; [1]", "value": "81% and 100%"},
      {"measurement": "Population Fragmented Nuclei (%)", "setting": "U2OS; [1]", "value": "19% and 17%"},
      {"measurement": "Population Healthy Nuclei (%)", "setting": "U2OS; [1]", "value": "73% and 79%"},
      {"measurement": "Population Hoechst High Intensity Objects (%)", "setting": "U2OS; [1]", "value": 2, "unit": "%"},
      {"measurement": "Population Membrane Permeable-Phenotype (%)", "setting": "U2OS; [1]", "value": "5% and 11%"},
      {"measurement": "Population Mitochondria Different-Phenotype (%)", "setting": "U2OS; [1]", "value": "1% and 3%"},
      {"measurement": "Population Mitotic Cells (%)", "setting": "U2OS; [1]", "value": "18% and 0%"},
      {"measurement": "Population Normal (%)", "setting": "U2OS; [1]", "value": 97, "unit": "%"},
      {"measurement": "Population Pyknosed Nuclei (%)", "setting": "U2OS; [1]", "value": "6% and 2%"},
      {"measurement": "Population Tubulin-Different-Phenotype (%)", "setting": "U2OS; [1]", "value": "2% and 6%"},
      {"measurement": "Total Cell Count", "setting": "U2OS; [1]", "value": "337 and 142"},
      {"measurement": "Population Apoptotic (%)", "setting": "U2OS; [2]", "value": "79% and 73%"},
      {"measurement": "Population Fragmented Nuclei (%)", "setting": "U2OS; [2]", "value": "16% and 17%"},
      {"measurement": "Population Healthy Nuclei (%)", "setting": "U2OS; [2]", "value": "78% and 73%"},
      {"measurement": "Population Hoechst High Intensity Objects (%)", "setting": "U2OS; [2]", "value": "1% and 2%"},
      {"measurement": "Population Membrane Permeable-Phenotype (%)", "setting": "U2OS; [2]", "value": "2% and 3%"},
      {"measurement": "Population Mitochondria Different-Phenotype (%)", "setting": "U2OS; [2]", "value": "2% and 4%"},
      {"measurement": "Population Mitotic Cells (%)", "setting": "U2OS; [2]", "value": "20% and 26%"},
      {"measurement": "Population Normal (%)", "setting": "U2OS; [2]", "value": "98% and 97%"},
      {"measurement": "Population Pyknosed Nuclei (%)", "setting": "U2OS; [2]", "value": "5% and 8%"},
      {"measurement": "Population Tubulin-Different-Phenotype (%)", "setting": "U2OS; [2]", "value": "2% and 1%"},
      {"measurement": "Total Cell Count", "setting": "U2OS; [2]", "value": "440 and 231"},
      {"measurement": "Population Apoptotic (%)", "setting": "U2OS; [3]", "value": 90, "unit": "%"},
      {"measurement": "Population Fragmented Nuclei (%)", "setting": "U2OS; [3]", "value": "14% and 16%"},
      {"measurement": "Population Healthy Nuclei (%)", "setting": "U2OS; [3]", "value": "74% and 77%"},
      {"measurement": "Population Hoechst High Intensity Objects (%)", "setting": "U2OS; [3]", "value": 4, "unit": "%"},
      {"measurement": "Population Membrane Permeable-Phenotype (%)", "setting": "U2OS; [3]", "value": "6% and 16%"},
      {"measurement": "Population Mitochondria Different-Phenotype (%)", "setting": "U2OS; [3]", "value": "1% and 2%"},
      {"measurement": "Population Mitotic Cells (%)", "setting": "U2OS; [3]", "value": "9% and 10%"},
      {"measurement": "Population Normal (%)", "setting": "U2OS; [3]", "value": 95, "unit": "%"},
      {"measurement": "Population Pyknosed Nuclei (%)", "setting": "U2OS; [3]", "value": "10% and 5%"},
      {"measurement": "Population Tubulin-Different-Phenotype (%)", "setting": "U2OS; [3]", "value": "2% and 6%"},
      {"measurement": "Total Cell Count", "setting": "U2OS; [3]", "value": "505 and 184"},
      {"measurement": "Population Apoptotic (%)", "setting": "Fibroblast; [4]", "value": "32% and 50%"},
      {"measurement": "Population Fragmented Nuclei (%)", "setting": "Fibroblast; [4]", "value": "18% and 25%"},
      {"measurement": "Population Healthy Nuclei (%)", "setting": "Fibroblast; [4]", "value": "65% and 51%"},
      {"measurement": "Population Hoechst High Intensity Objects (%)", "setting": "Fibroblast; [4]", "value": "1% and 4%"},
      {"measurement": "Population Membrane Permeable-Phenotype (%)", "setting": "Fibroblast; [4]", "value": "0% and 5%"},
      {"measurement": "Population Mitochondria Different-Phenotype (%)", "setting": "Fibroblast; [4]", "value": "7% and 4%"},
      {"measurement": "Population Mitotic Cells (%)", "setting": "Fibroblast; [4]", "value": "67% and 50%"},
      {"measurement": "Population Normal (%)", "setting": "Fibroblast; [4]", "value": "98% and 95%"},
      {"measurement": "Population Pyknosed Nuclei (%)", "setting": "Fibroblast; [4]", "value": "15% and 23%"},
      {"measurement": "Population Tubulin-Different-Phenotype (%)", "setting": "Fibroblast; [4]", "value": "32% and 36%"},
      {"measurement": "Total Cell Count", "setting": "Fibroblast; [4]", "value": "179 and 170"},
      {"measurement": "Population Apoptotic (%)", "setting": "Fibroblast; [5]", "value": "43% and 62%"},
      {"measurement": "Population Fragmented Nuclei (%)", "setting": "Fibroblast; [5]", "value": "13% and 32%"},
      {"measurement": "Population Healthy Nuclei (%)", "setting": "Fibroblast; [5]", "value": "69% and 50%"},
      {"measurement": "Population Hoechst High Intensity Objects (%)", "setting": "Fibroblast; [5]", "value": "2% and 7%"},
      {"measurement": "Population Membrane Permeable-Phenotype (%)", "setting": "Fibroblast; [5]", "value": "1% and 5%"},
      {"measurement": "Population Mitochondria Different-Phenotype (%)", "setting": "Fibroblast; [5]", "value": "8% and 6%"},
      {"measurement": "Population Mitotic Cells (%)", "setting": "Fibroblast; [5]", "value": "56% and 37%"},
      {"measurement": "Population Normal (%)", "setting": "Fibroblast; [5]", "value": "97% and 92%"},
      {"measurement": "Population Pyknosed Nuclei (%)", "setting": "Fibroblast; [5]", "value": "16% and 17%"},
      {"measurement": "Population Tubulin-Different-Phenotype (%)", "setting": "Fibroblast; [5]", "value": "33% and 47%"},
      {"measurement": "Total Cell Count", "setting": "Fibroblast; [5]", "value": "183 and 167"},
      {"measurement": "Population Apoptotic (%)", "setting": "Fibroblast; [6]", "value": "53% and 29%"},
      {"measurement": "Population Fragmented Nuclei (%)", "setting": "Fibroblast; [6]", "value": "16% and 25%"},
      {"measurement": "Population Healthy Nuclei (%)", "setting": "Fibroblast; [6]", "value": "66% and 54%"},
      {"measurement": "Population Hoechst High Intensity Objects (%)", "setting": "Fibroblast; [6]", "value": "3% and 7%"},
      {"measurement": "Population Membrane Permeable-Phenotype (%)", "setting": "Fibroblast; [6]", "value": "0% and 3%"},
      {"measurement": "Population Mitochondria Different-Phenotype (%)", "setting": "Fibroblast; [6]", "value": "5% and 7%"},
      {"measurement": "Population Mitotic Cells (%)", "setting": "Fibroblast; [6]", "value": "46% and 70%"},
      {"measurement": "Population Normal (%)", "setting": "Fibroblast; [6]", "value": "96% and 92%"},
      {"measurement": "Population Pyknosed Nuclei (%)", "setting": "Fibroblast; [6]", "value": "17% and 20%"},
      {"measurement": "Population Tubulin-Different-Phenotype (%)", "setting": "Fibroblast; [6]", "value": "30% and 39%"},
      {"measurement": "Total Cell Count", "setting": "Fibroblast; [6]", "value": "179 and 162"},
      {"measurement": "Population Apoptotic (%)", "setting": "Fibroblast; [1]", "value": "63% and 50%"},
      {"measurement": "Population Fragmented Nuclei (%)", "setting": "Fibroblast; [1]", "value": "13% and 36%"},
      {"measurement": "Population Healthy Nuclei (%)", "setting": "Fibroblast; [1]", "value": "74% and 50%"},
      {"measurement": "Population Hoechst High Intensity Objects (%)", "setting": "Fibroblast; [1]", "value": "7% and 6%"},
      {"measurement": "Population Membrane Permeable-Phenotype (%)", "setting": "Fibroblast; [1]", "value": "0% and 5%"},
      {"measurement": "Population Mitochondria Different-Phenotype (%)", "setting": "Fibroblast; [1]", "value": 5, "unit": "%"},
      {"measurement": "Population Mitotic Cells (%)", "setting": "Fibroblast; [1]", "value": "36% and 50%"},
      {"measurement": "Population Normal (%)", "setting": "Fibroblast; [1]", "value": "92% and 93%"},
      {"measurement": "Population Pyknosed Nuclei (%)", "setting": "Fibroblast; [1]", "value": "11% and 13%"},
      {"measurement": "Population Tubulin-Different-Phenotype (%)", "setting": "Fibroblast; [1]", "value": "31% and 54%"},
      {"measurement": "Total Cell Count", "setting": "Fibroblast; [1]", "value": "171 and 159"},
      {"measurement": "Population Apoptotic (%)", "setting": "Fibroblast; [2]", "value": "72% and 51%"},
      {"measurement": "Population Fragmented Nuclei (%)", "setting": "Fibroblast; [2]", "value": "21% and 30%"},
      {"measurement": "Population Healthy Nuclei (%)", "setting": "Fibroblast; [2]", "value": "65% and 50%"},
      {"measurement": "Population Hoechst High Intensity Objects (%)", "setting": "Fibroblast; [2]", "value": "5% and 2%"},
      {"measurement": "Population Membrane Permeable-Phenotype (%)", "setting": "Fibroblast; [2]", "value": "0% and 3%"},
      {"measurement": "Population Mitochondria Different-Phenotype (%)", "setting": "Fibroblast; [2]", "value": "7% and 6%"},
      {"measurement": "Population Mitotic Cells (%)", "setting": "Fibroblast; [2]", "value": "27% and 48%"},
      {"measurement": "Population Normal (%)", "setting": "Fibroblast; [2]", "value": "94% and 97%"},
      {"measurement": "Population Pyknosed Nuclei (%)", "setting": "Fibroblast; [2]", "value": "12% and 18%"},
      {"measurement": "Population Tubulin-Different-Phenotype (%)", "setting": "Fibroblast; [2]", "value": "26% and 39%"},
      {"measurement": "Total Cell Count", "setting": "Fibroblast; [2]", "value": "186 and 169"},
      {"measurement": "Population Apoptotic (%)", "setting": "Fibroblast; [3]", "value": "46% and 55%"},
      {"measurement": "Population Fragmented Nuclei (%)", "setting": "Fibroblast; [3]", "value": "16% and 36%"},
      {"measurement": "Population Healthy Nuclei (%)", "setting": "Fibroblast; [3]", "value": "68% and 52%"},
      {"measurement": "Population Hoechst High Intensity Objects (%)", "setting": "Fibroblast; [3]", "value": "9% and 5%"},
      {"measurement": "Population Membrane Permeable-Phenotype (%)", "setting": "Fibroblast; [3]", "value": "0% and 7%"},
      {"measurement": "Population Mitochondria Different-Phenotype (%)", "setting": "Fibroblast; [3]", "value": "4% and 8%"},
      {"measurement": "Population Mitotic Cells (%)", "setting": "Fibroblast; [3]", "value": "53% and 44%"},
      {"measurement": "Population Normal (%)", "setting": "Fibroblast; [3]", "value": "90% and 94%"},
      {"measurement": "Population Pyknosed Nuclei (%)", "setting": "Fibroblast; [3]", "value": "15% and 11%"},
      {"measurement": "Population Tubulin-Different-Phenotype (%)", "setting": "Fibroblast; [3]", "value": "35% and 54%"},
      {"measurement": "Total Cell Count", "setting": "Fibroblast; [3]", "value": "185 and 166"}
    ]}
  ]
}
